Laboratory results taken from article PMC3228362 (Biochemistry, 2011).
Where “and” joins values, the source holds several entries; their conditions need not be identical. Equal entries are not always repeated. Where two headings read alike, the source gives them in different places. Marks after values point to notes of the source that are not given here.

What was measured:
T4 exo^- DNA polymerase [1] = experiment: Nucleotide incorporation opposite template 2AP; assay type: biochemical, bacteriophage T4; details: for kpol / Kdincorp: long A+T-rich DNA 1, from data of ref 13
[2] = biological target: T1, RB69 exo^- DNA polymerase (D222A/D327A, wild type) (Escherichia phage RB69, UniProt Q38087, D222A/D327A); assay type: biochemical, bacteriophage RB69; details: opposite template 2AP; for Kd: read-out: Kdincorp, app
T1 sequence (Q38087 whole entry D222A/D327A): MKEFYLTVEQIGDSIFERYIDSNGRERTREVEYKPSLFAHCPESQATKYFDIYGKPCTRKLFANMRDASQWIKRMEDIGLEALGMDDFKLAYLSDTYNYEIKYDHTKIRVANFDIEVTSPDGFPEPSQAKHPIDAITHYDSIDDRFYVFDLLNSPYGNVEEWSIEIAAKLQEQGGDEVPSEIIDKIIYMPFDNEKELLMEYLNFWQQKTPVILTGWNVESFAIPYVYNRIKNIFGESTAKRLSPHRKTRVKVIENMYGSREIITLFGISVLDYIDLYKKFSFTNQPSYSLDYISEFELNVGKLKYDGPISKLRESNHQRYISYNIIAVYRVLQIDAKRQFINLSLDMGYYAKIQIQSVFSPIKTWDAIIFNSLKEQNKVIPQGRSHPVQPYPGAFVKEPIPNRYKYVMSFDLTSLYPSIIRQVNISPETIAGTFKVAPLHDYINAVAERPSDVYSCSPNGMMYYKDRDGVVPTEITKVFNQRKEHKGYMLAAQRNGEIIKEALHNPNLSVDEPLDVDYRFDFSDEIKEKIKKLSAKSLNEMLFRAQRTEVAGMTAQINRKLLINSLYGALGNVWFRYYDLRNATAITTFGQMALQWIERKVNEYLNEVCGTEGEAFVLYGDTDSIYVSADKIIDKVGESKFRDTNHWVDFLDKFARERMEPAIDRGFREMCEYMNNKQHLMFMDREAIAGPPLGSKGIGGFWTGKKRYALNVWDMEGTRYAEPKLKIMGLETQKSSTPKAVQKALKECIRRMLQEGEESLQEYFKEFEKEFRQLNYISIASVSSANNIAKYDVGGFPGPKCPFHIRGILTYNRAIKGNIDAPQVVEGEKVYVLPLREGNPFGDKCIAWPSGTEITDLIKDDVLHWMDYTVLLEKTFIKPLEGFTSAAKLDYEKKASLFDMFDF
Outline: (§1)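 Single-turnover rapid chemical quench at 22 °C in 66 mM Tris-HCl pH 7.5. Final concentrations were 100 nM 5′-32P-labeled DNA, 1 μM polymerase, 10 mM MgCl2 and varying dNTP. Reactions were quenched with 0.5 M EDTA. Products were resolved on 20% acrylamide/8 M urea gels and quantified by phosphorimaging. Data were fit to a single exponential.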

[3] = biological target: T2, RB69 Y567A exo^- DNA polymerase (Escherichia phage RB69, UniProt Q38087, D222A/D327A/Y567A); assay type: biochemical, bacteriophage RB69
T2 sequence (Q38087 whole entry D222A/D327A/Y567A): as the sequence (Q38087 whole entry D222A/D327A) above, with Y567A counted along it
Outline: as §1

T4 exo^- DNA polymerase [4] = details: opposite template 2AP, long A+T-rich DNA 1, cited from earlier work
T4 exo^- DNA polymerase [5] = experiment: Nucleotide binding opposite template 2AP; parameters: species or system bacteriophage T4; details: for Kd: opposite template 2AP
[6] = biological target: T1, RB69 exo^- DNA polymerase (D222A/D327A, wild type); experiment: Nucleotide binding opposite template 2AP; parameters: species or system bacteriophage RB69; details: for Kd: read-out: Kdbind, opposite template 2AP
Outline: (§2)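 Chain-terminated (dideoxy) 2AP-labeled primer-template DNA at 200 nM with a 2 to 2.5-fold excess of polymerase, in 25 mM HEPES pH 7.6, 50 mM NaCl, 1 mM DTT and 10 mM MgCl2. Nucleotide was added incrementally. Excitation was at 315 nm and emission was scanned from 330 to 450 nm with 2 nm band-pass, at 20 °C. Kd was taken from the fluorescence quench curves.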

[7] = biological target: T2, RB69 Y567A exo^- DNA polymerase; experiment: Nucleotide binding opposite template 2AP; parameters: species or system bacteriophage RB69; details: for Kd: opposite template 2AP
Outline: as §2

T4 exo^- DNA polymerase [8] = details: cited from earlier work
DNA polymerase α = details: cited from earlier work
[9] = A+T- and G+C-rich DNAs (Table 1)
[10] = opposite template 2AP, long A+T-rich DNA 1
[11] = opposite template 2AP, long G+C-rich DNA 2
[12] = opposite template 2AP, short A+T-rich DNA 3
[13] = opposite template 2AP, short G+C-rich DNA 4
[14] = read-out: Kdincorp, app, opposite template 2AP, long A+T-rich DNA 1
[15] = read-out: Kdincorp, app, opposite template 2AP, short A+T-rich DNA 3
[16] = read-out: Kdincorp, app, opposite template 2AP, short G+C-rich DNA 4
[17] = read-out: Kdbind, long A+T-rich DNA 1
[18] = read-out: Kdbind, long G+C-rich DNA 2
[19] = read-out: Kd (Table 3), DNA 1, conditions as Table 1

Nc1ccn([C@H]2C[C@H](O)[C@@H](COP(=O)(O)O)O2)c(=O)n1 [dCMP]
kpol / Kdincorp (T4 exo^- DNA polymerase [1]): <0.0008 µM⁻¹ s⁻¹ | kpol (overall nucleotide incorporation rate) ([2]; short A+T-rich DNA 3): slow ^c | kpol / Kdincorp ([2]; short A+T-rich DNA 3): <1000 to 3000 M⁻¹ s⁻¹ | kpol (overall nucleotide incorporation rate) ([2]; short G+C-rich DNA 4): slow ^c | kpol / Kdincorp ([2]; short G+C-rich DNA 4): <1000 to 3000 M⁻¹ s⁻¹ | kpol [3, 9]: ~ 6 s^−1 | kpol, fold lower than for incorporation of dTMP [3, 9]: > 30 fold | kpol/Kd incorporation ratio (efficiency of misincorporation) ([3]; longer and shorter A+T-rich DNA substrates): 30000 to 40000 M⁻¹ s⁻¹ | kpol/Kd incorporation ratio (efficiency of misincorporation) ([3]; longer and shorter G+C-rich DNA substrates): 3000 to 7000 M⁻¹ s⁻¹ | kpol (overall nucleotide incorporation rate) [3, 10]: 6.4 ± 0.6 s⁻¹ | kpol / Kdincorp [3, 10]: 40000 M⁻¹ s⁻¹ | kpol (overall nucleotide incorporation rate) [3, 11]: ~6 s⁻¹ | kpol / Kdincorp [3, 11]: ~3000 M⁻¹ s⁻¹ | kpol (overall nucleotide incorporation rate) [3, 12]: 9.3 ± 0.7 s⁻¹ | kpol / Kdincorp [3, 12]: 30000 M⁻¹ s⁻¹ | kpol / Kdincorp [3, 13]: 7000 M⁻¹ s⁻¹ | Kd ([3]; read-out: Kd,app for incorporation, shorter A+T- and G+C-rich DNAs (Table 2)): 300 to 360 µM | Kd [3, 14]: ~170 µM and 170 µM | Kd [3, 15]: 298 ± 65 µM | Kd [3, 16]: 361 ± 52 µM | kpol (overall nucleotide incorporation rate) (T4 exo^- DNA polymerase [4]): 2.3 ± 0.1 s^−1 ^a

Nc1ccn([C@H]2C[C@H](O)[C@@H](COP(=O)(O)OP(=O)(O)OP(=O)(O)O)O2)c(=O)n1 [dCTP]
discrimination against binding compared to dTTP, factor (T4 exo^- DNA polymerase [5]; 30 μM compared to 3 mM): ≥ 100 | discrimination against binding compared to dTTP, factor ([6]; 30 μM compared to 3 mM): ≥ 100 | Kd for binding, fold higher than Kd for dTTP binding ([7]; A+T-rich DNA substrate (DNA 1)): < 3 fold | Kd for binding, fold higher than Kd for dTTP binding ([7]; G+C-rich DNA (DNA 2)): > 20 fold | Kd [7, 17]: 24.8 ± 2.1 µM | Kd [7, 18]: ~317 µM and 317 µM | Kd ([7]; read-out: Kdbind, short A+T-rich DNA 3): ~53 µM and 53 µM | Kd ([7]; read-out: Kdbind, short G+C-rich DNA 4): ~373 µM and 373 µM | inhibition of dTTP binding (T4 exo^- DNA polymerase [8]): not an inhibitor of dTTP binding | Kd (T4 exo^- DNA polymerase [8]; read-out: Kd for binding opposite template 2AP): ≥ 3000 µM

Cc1cc(C2CC(O)C(COP(=O)(O)OP(=O)(O)OP(=O)(O)O)O2)c(F)cc1F (centres unmarked) [dFTP, difluorotoluene deoxynucleoside triphosphate]
quench of 2AP fluorescence (T4 exo^- DNA polymerase [8]; at concentrations <150 μM, T4 DNA pol binary complexes): does not quench 2AP fluorescence | Ki (T4 exo^- DNA polymerase [8]; read-out: Ki (competitive inhibitor of dTTP-Mg^2+-induced quenching), T4 DNA pol binary complexes): ~68 µM

Cc1cn([C@H]2C[C@H](O)[C@@H](COP(=O)(O)O)O2)c(=O)[nH]c1=O [dTMP]
dTMP/dCMP (ratio of kpol / Kdincorp) (T4 exo^- DNA polymerase [1]; long A+T-rich DNA 1): >560 | kpol / Kdincorp (T4 exo^- DNA polymerase [1]): 0.45 ^f μM^−1 s^−1 | dTMP/dCMP (ratio of kpol / Kdincorp) ([2]; short A+T-rich DNA 3): >1000 | kpol (overall nucleotide incorporation rate) ([2]; short A+T-rich DNA 3): 379 ± 28 s⁻¹ | kpol / Kdincorp ([2]; short A+T-rich DNA 3): 3.3e+06 M⁻¹ s⁻¹ | dTMP/dCMP (ratio of kpol / Kdincorp) ([2]; short G+C-rich DNA 4): >1000 | kpol (overall nucleotide incorporation rate) ([2]; short G+C-rich DNA 4): 201 ± 16 s⁻¹ | kpol / Kdincorp ([2]; short G+C-rich DNA 4): 1e+06 M⁻¹ s⁻¹ | Kd ([2]; short A+T-rich DNA 3): 114 ± 26 µM | Kd ([2]; short G+C-rich DNA 4): 200 ± 45 µM | kpol [3, 9]: ~ 200 s^−1 | preference for dTMP over dCMP incorporation ([3]; longer DNA substrates (Table 1)): ~ 300 fold and > 300 fold | dTMP/dCMP (ratio of kpol / Kdincorp) [3, 10]: 375 | kpol (overall nucleotide incorporation rate) [3, 10]: 240 ± 11 s⁻¹ | kpol / Kdincorp [3, 10]: 1.5e+07 M⁻¹ s⁻¹ | dTMP/dCMP (ratio of kpol / Kdincorp) [3, 11]: 333 | kpol (overall nucleotide incorporation rate) [3, 11]: 190 ± 11 s⁻¹ | kpol / Kdincorp [3, 11]: 1e+06 M⁻¹ s⁻¹ | dTMP/dCMP (ratio of kpol / Kdincorp) [3, 12]: 143 | kpol (overall nucleotide incorporation rate) [3, 12]: 289 ± 9 s⁻¹ | kpol / Kdincorp [3, 12]: 4.3e+06 M⁻¹ s⁻¹ | dTMP/dCMP (ratio of kpol / Kdincorp) [3, 13]: 129 | kpol (overall nucleotide incorporation rate) [3, 13]: 233 ± 27 s⁻¹ | kpol / Kdincorp [3, 13]: 900000 M⁻¹ s⁻¹ | Kd [3, 14]: ~16 µM and 16 µM | Kd ([3]; read-out: Kdincorp, app, opposite template 2AP, long G+C-rich DNA 2): 180 ± 75 µM | Kd [3, 15]: 67.3 ± 8 µM | Kd [3, 16]: 263 ± 78 µM | preference for dTMP over dCMP incorporation ([3]; shorter DNAs (Table 2)): ~ 100 fold and > 100 fold | kpol (overall nucleotide incorporation rate) (T4 exo^- DNA polymerase [4]): 165 ± 3 s^−1 ^a | Kd (T4 exo^- DNA polymerase [4]; read-out: Kdincorp, app): 367 ± 36 µM | incorporation opposite template 2AP favored over incorporation of dCMP (DNA polymerase α): 20- to 25 fold

Cc1cn([C@H]2C[C@H](O)[C@@H](COP(=O)(O)OP(=O)(O)OP(=O)(O)O)O2)c(=O)[nH]c1=O [dTTP]
kpol (rate of nucleotide binding) (T4 exo^- DNA polymerase [5]; long G+C-rich DNA 2): rapid | Kd (T4 exo^- DNA polymerase [5]; [18]): 28.7 ± 0.6 µM | Kd ([6]; long A+T-rich DNA 1): 31.1 ± 0.9 µM | Kd ([6]; long G+C-rich DNA 2): 30 ± 0.4 µM | Kd [7, 17]: 9.2 ± 0.8 µM | Kd [7, 18]: 15.1 ± 1.4 µM | kpol (rate of nucleotide binding) (T4 exo^- DNA polymerase [8]; long A+T-rich DNA 1, rapid = within dead time of stopped flow instrument): rapid ^a | Kd (T4 exo^- DNA polymerase [8]; read-out: Kdbind, opposite template 2AP, long A+T-rich DNA 1): ~35 µM and 35 µM

O=c1ccn([C@H]2C[C@H](O)[C@@H](COP(=O)(O)OP(=O)(O)OP(=O)(O)O)O2)c(=O)[nH]1 [dUTP]
Kd (T4 exo^- DNA polymerase [5]; [19]): 74.1 ± 2 µM | Kd [7, 19]: 21 ± 1 µM

O=c1ccn([C@@H]2O[C@H](COP(=O)(O)OP(=O)(O)OP(=O)(O)O)[C@@H](O)[C@H]2O)c(=O)[nH]1 [rUTP]
Kd (T4 exo^- DNA polymerase [5]; [19]): > 3000 µM | Kd [7, 19]: 522 ± 55 µM
